According to ChEMBL document CHEMBL1143090, “Structure-activity relationship and liver microsome stability studies of pyrrole necroptosis inhibitors” (Bioorg Med Chem Lett, 2008):
Activity calls are given as the source filed them. The rule behind the calls is not given here.

What was measured:
[1] = system: Jurkat; test: Inhibition of TNF-alpha-induced necroptosis in FADD-deficient human Jurkat T cells; format: functional, cell-based
Method in brief: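 FADD-deficient variant of human Jurkat T cells given 10 ng/mL human TNF-α alongside increasing test compound concentrations for 24 h. Viability read by ATP-based assay; EC50 from the concentration series.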

[2] = system: L929; test: Inhibition of necroptosis in zVAD-induced mouse L929 cells assessed as cell viability at 30 uM after 24 hrs; format: functional, cell-based
Method in brief: (§1)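 FADD-deficient Jurkat, L929 and mouse adult lung fibroblast cells exposed 24 hr to 10 ng/mL human TNF-α and/or 100 µM zVAD.fmk, with compound at 30 µM. ATP-based viability, normalized to compound-treated cells without necroptotic stimulus (100%); N = 2, standard deviation.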

[3] = Intrinsic clearance in mouse liver microsome; format: ADME; conditions: liver microsomes
Method in brief: (§2)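 Pooled mouse liver microsomes (0.5 mg/mL protein) with 3 µM final compound and 1 mM NADPH, sampled at 0, 5, 15, 30, 60 min; no-NADPH incubation as negative control. Methanol quench, LC/MS (N=3) against internal standard; ln peak-area ratio vs time slope gives k, t1/2 = 0.693/k, CLint = V(0.693)/t1/2.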

[4] = system: L929; test: Inhibition of necroptosis in TNF-alpha-induced mouse L929 cells assessed as cell viability at 30 uM after 24 hrs; format: functional, cell-based; method in brief: as §1
[5] = species: Mus musculus; test: Inhibition of necroptosis in zVAD-induced mouse fibroblast assessed as cell viability at 30 uM after 24 hrs; format: functional; method in brief: as §1
[6] = system: Jurkat; test: Inhibition of necroptosis in TNF-alpha-induced human Jurkat T cells assessed as cell viability at 30 uM after 24 hrs; format: functional, cell-based; method in brief: as §1
[7] = Metabolic stability assessed as half life in mouse liver microsomes; format: ADME, Microsome; method in brief: as §2

Compound | EC50 [1] | also measured
Cn1c(C#N)ccc1S(=O)(=O)NCc1c(F)cccc1Cl | > 20000 nM | –
Cn1c(C#N)ccc1C(=O)NCc1c(F)cccc1Cl | 340 nM | –
CC(C)n1cccc1C(=O)N[C@@H](C)c1c(F)cccc1Cl | 520 nM | –
Cn1c(Cl)ccc1C(=O)NCc1c(F)cccc1Cl | 740 nM | –
CCCCC(NC(=O)c1cccn1C(C)C)c1c(F)cccc1Cl (racemic) | > 20000 nM | –
CCn1c(Br)ccc1C(=O)NCc1c(F)cccc1Cl | 2400 nM | –
Cc1ccn(C(C)C)c1C(=O)NCc1c(F)cccc1Cl | 7800 nM | –
CC(C)n1c(C#N)ccc1C(=O)NCc1c(F)cccc1Cl | 1400 nM | –
CC(C)n1cccc1C(=O)NCc1c(F)cccc1Cl | 440 nM | –
C[C@H](NC(=O)c1snnc1C1CC1)c1c(F)cccc1Cl | – | Activity [2]: Active; microsomal CLint [3]: 42.6 µL/min/mg; Activity [4]: Active; Activity [5]: Active; Activity [6]: Active; half-life [7]: 0.542 h
Cc1ccn(C)c1C(=O)NCc1c(F)cccc1Cl | > 20000 nM | –
O=C(NCc1c(F)cccc1Cl)c1ccc[nH]1 | > 20000 nM | –
CN(Cc1c(F)cccc1Cl)C(=O)c1cccn1C | > 20000 nM | –
CCn1c(C#N)ccc1C(=O)NCc1c(F)cccc1Cl | 1900 nM | –
Cn1cccc1C(=O)NCc1c(F)cccc1Cl | 900 nM | –
Cc1ccccc1C(=O)NCc1c(F)cccc1Cl | – | microsomal CLint [3]: 7.13 µL/min/mg; half-life [7]: 3.23 h
Cn1cc(C#N)cc1C(=O)NCc1c(F)cccc1Cl | > 20000 nM | –
O=C(NCc1c(F)cccc1Cl)c1cccn1Cc1ccccc1 | > 20000 nM | –
CC(NC(=O)c1cccn1C(C)C)c1c(F)cccc1Cl (racemic) | 2100 nM | –
CC(c1ccccc1)n1cccc1C(=O)NCc1c(F)cccc1Cl (centres undefined) | > 20000 nM | –
Cc1cc[nH]c1C(=O)NCc1c(F)cccc1Cl | 4900 nM | –
CC(C)n1cc(C#N)cc1C(=O)NCc1c(F)cccc1Cl | > 20000 nM | –
CN1C(=O)C(Cc2c[nH]c3ccccc23)NC1=S (racemic) [NECROSTATIN] | 50 nM | Activity [2]: Active; Activity [4]: Active; Activity [5]: Active; Activity [6]: Active
CC(C)n1cccc1C(=O)N[C@H](C)c1c(F)cccc1Cl | > 20000 nM | –
